Experiments:
Type in all cases: functional
Digitaria sanguinalis [1] = experiment: Herbicidal activity against Digitaria sanguinalis (hairy crabgrass) assessed as inhibition in green house at 93.75 g/ha pre-emergence treatment measured after 15 days; details: 360 h
How it was run: (§1)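 Greenhouse pot test. Two replicates per treatment. Control was the same amount of water, N,N-dimethylformamide and Tween 20. Fresh weights were taken 15 days after treatment, and percentage inhibition was calculated relative to controls.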

Digitaria sanguinalis [2] = experiment: Herbicidal activity against Digitaria sanguinalis (hairy crabgrass) assessed as inhibition in green house at 187.5 g/ha pre-emergence treatment measured after 15 days; details: 360 h; how it was run: as §1
Digitaria sanguinalis [3] = experiment: Herbicidal activity against Digitaria sanguinalis (hairy crabgrass) assessed as inhibition in green house at 375 g/ha pre-emergence treatment measured after 15 days; details: 360 h; how it was run: as §1
[4] = system: Brassica rapa subsp. oleifera; experiment: Herbicidal activity against Brassica rapa subsp. oleifera assessed as inhibition of root growth at 100 ug/ml at 28 +/- 1 degC measured after 65 hr by root test
How it was run: (§2)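 Rape seeds were presoaked 4 h in distilled water. About 15 seeds were placed per 6-cm Petri plate on filter paper pre-wetted with 2 mL inhibitor solution. Plates germinated in the dark for 65 h at 28 ± 1 °C. Root length of 10 roots per plate was measured and averaged. Result expressed as percentage inhibition.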

Echinochloa crus-galli [5] = experiment: Herbicidal activity against Echinochloa crus-galli (barnyard grass) assessed as inhibition in green house at 750 g/ha pre-emergence treatment measured after 15 days; details: 360 h; how it was run: as §1
Echinochloa crus-galli [6] = experiment: Herbicidal activity against Echinochloa crus-galli (barnyard grass) assessed as inhibition in green house at 1500 g/ha post-emergence treatment measured after 15 days; details: 360 h; how it was run: as §1
Echinochloa crus-galli [7] = experiment: Herbicidal activity against Echinochloa crus-galli (barnyard grass) assessed as inhibition in green house at 187.5 g/ha pre-emergence treatment measured after 15 days; details: 360 h; how it was run: as §1
[8] = system: Brassica rapa subsp. oleifera; experiment: Herbicidal activity against Brassica rapa subsp. oleifera assessed as inhibition in green house at 1500 g/ha post-emergence treatment measured after 15 days; details: 360 h; how it was run: as §1
Echinochloa crus-galli [9] = experiment: Herbicidal activity against Echinochloa crus-galli (barnyard grass) assessed as inhibition in green house at 375 g/ha pre-emergence treatment measured after 15 days; details: 360 h; how it was run: as §1
Digitaria sanguinalis [10] = experiment: Herbicidal activity against Digitaria sanguinalis (hairy crabgrass) assessed as inhibition in green house at 750 g/ha pre-emergence treatment measured after 15 days; details: 360 h; how it was run: as §1
[11] = system: Brassica rapa subsp. oleifera; experiment: Herbicidal activity against Brassica rapa subsp. oleifera assessed as inhibition of root growth at 10 ug/ml at 28 +/- 1 degC measured after 65 hr by root test; how it was run: as §2
Echinochloa crus-galli [12] = experiment: Herbicidal activity against Echinochloa crus-galli (barnyard grass) assessed as inhibition in green house at 1500 g/ha pre-emergence treatment measured after 15 days; details: 360 h; how it was run: as §1
Echinochloa crus-galli [13] = experiment: Herbicidal activity against Echinochloa crus-galli (barnyard grass) assessed as inhibition in green house at 93.75 g/ha pre-emergence treatment measured after 15 days; details: 360 h; how it was run: as §1
Echinochloa crus-galli [14] = experiment: Herbicidal activity against Echinochloa crus-galli (barnyard grass) assessed as inhibition of seedling growth at 100 ug/ml at 28 +/- 1 degC measured after 65 hr by cup test
Digitaria sanguinalis [15] = experiment: Herbicidal activity against Digitaria sanguinalis (hairy crabgrass) assessed as inhibition in green house at 1500 g/ha post-emergence treatment measured after 15 days; details: 360 h; how it was run: as §1
Amaranthus retroflexus [16] = experiment: Herbicidal activity against Amaranthus retroflexus assessed as inhibition in green house at 1500 g/ha pre-emergence treatment measured after 15 days; details: 360 h; how it was run: as §1
[17] = system: Brassica rapa subsp. oleifera; experiment: Herbicidal activity against Brassica rapa subsp. oleifera assessed as inhibition in green house at 1500 g/ha pre-emergence treatment measured after 15 days; details: 360 h; how it was run: as §1
Amaranthus retroflexus [18] = experiment: Herbicidal activity against Amaranthus retroflexus assessed as inhibition in green house at 1500 g/ha post-emergence treatment measured after 15 days; details: 360 h; how it was run: as §1
Digitaria sanguinalis [19] = experiment: Herbicidal activity against Digitaria sanguinalis (hairy crabgrass) assessed as inhibition in green house at 1500 g/ha pre-emergence treatment measured after 15 days; details: 360 h; how it was run: as §1
Echinochloa crus-galli [20] = experiment: Herbicidal activity against Echinochloa crus-galli (barnyard grass) assessed as inhibition of seedling growth at 10 ug/ml at 28 +/- 1 degC measured after 65 hr by cup test

CCOc1ccc(/C(O)=C2\C(=O)CN(C(C)C)C2=O)cc1
inhibition at 93.75 g/ha (Digitaria sanguinalis [1]): 22% | inhibition at 187.5 g/ha (Digitaria sanguinalis [2]): 84% | inhibition at 375 g/ha (Digitaria sanguinalis [3]): 94% | inhibition at 100 µg/mL [4]: 82% | inhibition at 750 g/ha (Echinochloa crus-galli [5]): 98% | inhibition at 1500 g/ha (Echinochloa crus-galli [6]): 19% | inhibition at 187.5 g/ha (Echinochloa crus-galli [7]): 52% | inhibition at 1500 g/ha [8]: 0% | inhibition at 375 g/ha (Echinochloa crus-galli [9]): 94% | inhibition at 750 g/ha (Digitaria sanguinalis [10]): 96% | inhibition at 10 µg/mL [11]: 8% | inhibition at 1500 g/ha (Echinochloa crus-galli [12]): 100% | inhibition at 93.75 g/ha (Echinochloa crus-galli [13]): 8% | inhibition at 100 µg/mL (Echinochloa crus-galli [14]): 80% | inhibition at 1500 g/ha (Digitaria sanguinalis [15]): 0% | inhibition at 1500 g/ha (Amaranthus retroflexus [16]): 0% | inhibition at 1500 g/ha [17]: 0% | inhibition at 1500 g/ha (Amaranthus retroflexus [18]): 0% | inhibition at 1500 g/ha (Digitaria sanguinalis [19]): 98% | inhibition at 10 µg/mL (Echinochloa crus-galli [20]): 79%

CCOc1ccc(/C(O)=C2\C(=O)CN(C3CC3)C2=O)cc1
inhibition at 187.5 g/ha (Digitaria sanguinalis [2]): 18% | inhibition at 375 g/ha (Digitaria sanguinalis [3]): 33% | inhibition at 100 µg/mL [4]: 47% | inhibition at 750 g/ha (Echinochloa crus-galli [5]): 99% | inhibition at 1500 g/ha (Echinochloa crus-galli [6]): 0% | inhibition at 187.5 g/ha (Echinochloa crus-galli [7]): 0% | inhibition at 1500 g/ha [8]: 0% | inhibition at 375 g/ha (Echinochloa crus-galli [9]): 13% | inhibition at 750 g/ha (Digitaria sanguinalis [10]): 77% | inhibition at 10 µg/mL [11]: 0% | inhibition at 1500 g/ha (Echinochloa crus-galli [12]): 100% | inhibition at 100 µg/mL (Echinochloa crus-galli [14]): 79% | inhibition at 1500 g/ha (Digitaria sanguinalis [15]): 6% | inhibition at 1500 g/ha (Amaranthus retroflexus [16]): 0% | inhibition at 1500 g/ha [17]: 6% | inhibition at 1500 g/ha (Amaranthus retroflexus [18]): 13% | inhibition at 1500 g/ha (Digitaria sanguinalis [19]): 42% | inhibition at 10 µg/mL (Echinochloa crus-galli [20]): 78%

CS(=O)(=O)c1ccc(C(=O)C2C(=O)CCCC2=O)c(Cl)c1 [SULCOTRIONE]
inhibition at 93.75 g/ha (Digitaria sanguinalis [1]): 100% | inhibition at 187.5 g/ha (Digitaria sanguinalis [2]): 100% | inhibition at 375 g/ha (Digitaria sanguinalis [3]): 100% | inhibition at 750 g/ha (Echinochloa crus-galli [5]): 100% | inhibition at 187.5 g/ha (Echinochloa crus-galli [7]): 93% | inhibition at 375 g/ha (Echinochloa crus-galli [9]): 100% | inhibition at 750 g/ha (Digitaria sanguinalis [10]): 100% | inhibition at 93.75 g/ha (Echinochloa crus-galli [13]): 70%

COc1ccc(/C(O)=C2\C(=O)CN(C(C)C)C2=O)c(OC)c1
inhibition at 93.75 g/ha (Digitaria sanguinalis [1]): 0% | inhibition at 187.5 g/ha (Digitaria sanguinalis [2]): 68% | inhibition at 375 g/ha (Digitaria sanguinalis [3]): 77% | inhibition at 100 µg/mL [4]: 69% | inhibition at 750 g/ha (Echinochloa crus-galli [5]): 100% | inhibition at 187.5 g/ha (Echinochloa crus-galli [7]): 93% | inhibition at 375 g/ha (Echinochloa crus-galli [9]): 100% | inhibition at 750 g/ha (Digitaria sanguinalis [10]): 93% | inhibition at 10 µg/mL [11]: 27% | inhibition at 93.75 g/ha (Echinochloa crus-galli [13]): 34% | inhibition at 100 µg/mL (Echinochloa crus-galli [14]): 80% | inhibition at 10 µg/mL (Echinochloa crus-galli [20]): 78%

COc1ccc(/C(O)=C2\C(=O)CN(C3CC3)C2=O)cc1OC
inhibition at 100 µg/mL [4]: 72% | inhibition at 1500 g/ha (Echinochloa crus-galli [6]): 3% | inhibition at 1500 g/ha [8]: 0% | inhibition at 10 µg/mL [11]: 69% | inhibition at 1500 g/ha (Echinochloa crus-galli [12]): 0% | inhibition at 100 µg/mL (Echinochloa crus-galli [14]): 65% | inhibition at 1500 g/ha (Digitaria sanguinalis [15]): 0% | inhibition at 1500 g/ha (Amaranthus retroflexus [16]): 0% | inhibition at 1500 g/ha [17]: 0% | inhibition at 1500 g/ha (Amaranthus retroflexus [18]): 0% | inhibition at 1500 g/ha (Digitaria sanguinalis [19]): 11% | inhibition at 10 µg/mL (Echinochloa crus-galli [20]): 0%

COc1ccc(/C(O)=C2\C(=O)CN(C3CC3)C2=O)cc1
inhibition at 375 g/ha (Digitaria sanguinalis [3]): 69% | inhibition at 100 µg/mL [4]: 70% | inhibition at 750 g/ha (Echinochloa crus-galli [5]): 69% | inhibition at 1500 g/ha (Echinochloa crus-galli [6]): 0% | inhibition at 1500 g/ha [8]: 0% | inhibition at 375 g/ha (Echinochloa crus-galli [9]): 7% | inhibition at 750 g/ha (Digitaria sanguinalis [10]): 73% | inhibition at 10 µg/mL [11]: 35% | inhibition at 1500 g/ha (Echinochloa crus-galli [12]): 81% | inhibition at 100 µg/mL (Echinochloa crus-galli [14]): 66% | inhibition at 1500 g/ha (Digitaria sanguinalis [15]): 0% | inhibition at 1500 g/ha (Amaranthus retroflexus [16]): 0% | inhibition at 1500 g/ha [17]: 0% | inhibition at 1500 g/ha (Amaranthus retroflexus [18]): 0% | inhibition at 1500 g/ha (Digitaria sanguinalis [19]): 57% | inhibition at 10 µg/mL (Echinochloa crus-galli [20]): 62%

Reference: ChEMBL document CHEMBL3045615, “Synthesis and herbicidal evaluation of novel 3-[(alpha-hydroxy-substituted)benzylidene]pyrrolidine-2,4-diones” (J Agric Food Chem, 2005)
